Assay results as given in the EternaBench riboswitch data.

Tested on: MS2 coat protein
Assay: apparent Kd, MS2 coat protein; higher = weaker binding; RNA-MaP array; FMN 200 µM where present
How it was run: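 Apparent Kd: the median of filtered binding-curve fits from single clusters. Designs were transcribed on Illumina sequencing-chip clusters by stalled E. coli RNA polymerase and titrated with SNAP-549-labelled MS2 coat protein from 0.7 or 1.5 nM, doubling to 3 µM, in 100 mM Tris-HCl pH 7.5, 80 mM KCl, 4 mM MgCl2, BSA, DTT, yeast tRNA and Tween-20. Each series ran without and then with constant ligand, and green signal was normalised to red-channel RNA signal and control-cluster median Fmax.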

[1] = designed as: OFF switch for flavin mononucleotide, no ligand
[2] = ligand present: flavin mononucleotide, designed as: OFF switch for flavin mononucleotide
[3] = designed as: ON switch for flavin mononucleotide, no ligand
[4] = ligand present: flavin mononucleotide, designed as: ON switch for flavin mononucleotide

Row | Sequence | apparent Kd [1] [nM] | apparent Kd [2] [nM] | apparent Kd [3] [nM] | apparent Kd [4] [nM]
1 | CUUUUGUGAGGAUAUCAGUAGUUAAAAAAUAAAAUUACUACUGAGAAGGCACAUGAGGAUCACCCAUGUUCCUC | 42.5 | 308 |  | 
2 | UUUUUGUGAGGAUAUUAGUAGUAAAUAAAUAAAAUUACUACUGAGAAGGCACAUGAGGAUCACCCAUGUUCCUC | 33.6 | 254 |  | 
3 | UCCUCACAUGAGGAUCACCCAUGUCAGGAUAUAGGAGAUGGCAGAAAUCCUGCCAUCGCUAGAAGGGACUGGCA | 43.8 | 154 |  | 
4 | GACAUGAGGAUCACCCAUGUCCAUGCAAGAGUAGUUGAGACCAGAAGGACCUUGCGGAGCGCAGGGUAGGAUAUGGAGCCCUCA |  |  | 36.3 | 8.75
5 | AUACAAAGCACAGGAUAUGGGAGUGAGAAUCAUGCUGCGAAUUGAUUCGGACCAGAAGGGUGCACAUGAGGAUCACCCAUGUAC |  |  | 185 | 77.6
6 | GUCGGAAACGACAAAAGUAGCAUACGAGAAGGCUGAUCCACGACAUGAGGAUCACCCAUGUACUUAGAGGAUAUUGGAUGCUAC |  |  | 110 | 26.1
7 | AAUUUACAGGGAGGAUAUACAUGAGGAUCACCCAUGUAAUCAUAUGAUAUUUCUUUUGUAUGAGUGUAGAAGGCCCAACUACCA | 9.96 | 8.87 |  | 
8 | GGUUGACAAAGUCAACCUAAACGAACAUGAGGAUCACCCAUGUAGGAUAUGCUACUCAAAGAGUAGCAGAAGGACAUGUGCCUU | 37.6 | 273 |  | 
9 | GGAGAUACAUGAGGAUCACCCAUGUAGGAUAUAUAGUAUAUAUAUAGCGAAAGCUAUAUAUAUAUAUAGAAGGGCGUACACACC | 7.67 | 8.02 |  | 
10 | UUUUAGUCAGGAUAUACAUGAGGAUCACCCAUGUAAAAUUUUAAUUUAAUUUUAAGGUGUAGAAGGGACAAUUC | 48 | 38.6 |  | 
11 | UUGCCUCAGAACAUGAGGAUCACCCAUGUGCUGCGGGCAACGUAGGAUAUGACGGUAUGAUACCGUCAGAAGGAUGAUGGUACC |  |  | 5.62 | 5.25
12 | UGGAUAGGAAAAUUUGUCCAUUGUACAGAAGGCCAACAUGAGGAUCACCCAUGUAAGAAAAGGAUGGAGGAUAUGUAUAGGGCC |  |  | 64.5 | 20.9
13 | CAGCAAAAGUAGAAGGCAGUACUGAUUCAGUACUGAGGAUAUACAUGAGGAUCACCCAUGUCUUCCAGCUGAAUAAUAAAAUAA | 6.14 | 45.5 |  | 
14 | GGCGGUUUGGCAGGAUAUCGGAAACAGACCAAACGAGAAGGGCCUACAUGGCAAUGCGAAAGCAGACAUGAGGAUCACCCAUGU |  |  | 84.9 | 72.2
15 | CGGAACAUGAGGAUCACCCAUGUAGCUACUUAAAGGUGCUACAGAAGGGACAUUGCGCGUCAUGGUCAGGAUAUGUAGGGCGGA |  |  | 148 | 62.4
16 | GGAUAGUACAGAGGAUAUACGUGCUAGAGAUACUAGCAAAAUUUCCUCACAUGAGGAUCACCCAUGUAGAAGGCUGUCCUAUCG | 5.94 | 51.8 |  | 
17 | UAGCAUUGCCUUUGGUAGUGCUUUACAUGAGGAUCACCCAUGUAGGAUAUGGUAGGCUUUGCUUACCAGAAGGACAUGAUAAUU | 52.9 | 166 |  | 
18 | CUCGUGUAAGGAUAUGCGGGCGGGCGCGUUUGUGUUUGUUUGUAGAAGGUACAUGAGGAUCACCCAUGUACUGG | 25.5 | 57.4 |  | 
19 | AGCGAGAUAGGCAAGGAUAUGCUGGGUUUCACAUGAGGAUCACCCAUGUCAUUGGUUAUGUCCGAGCAGAAGGUGCAUUCUCUUU |  |  | 338 | 47.2
20 | AUUUCAUUCCUUCGACCAUUACCGAGAAGGGUCCACAUGAGGAUCACCCAUGUGGUCCUGAGCGGACAGGAUAUCGGAGUCGGG | 18.2 | 17.7 |  | 
21 | UUUAUGUCAGGAUAUGAGUAGUAGAACAAUAGUACUACUACUCAGAAGGGACAUGAGGAUCACCCAUGUUCCUC | 18.2 | 98.8 |  | 
22 | GUACUGACAGGAUAUACAUGAGGAUCACCCAUGUCCUUAUGCUGACAAAAGUCAGCGAGUAGAAGGGUCUGUAC | 101 | 603 |  | 
23 | AUUAUAUAGAUAGGAUAUAGAAUAUUAUUUUAACAUGAGGAUCACCCAUGUAACCUUAUGUGUAGCUAGAAGGAUCAUUUAUUA | 80.3 | 113 |  | 
24 | GGGAAUAAACCCGUCUCCGCUCAACCAGAAGGGCACGAUAAUAUUACAUGAGGAUCACCCAUGUUGCAGGAUAUGGUGAGCCUC |  |  | 191 | 52.9

Row | Sequence | apparent Kd [1] [nM] | apparent Kd [2] [nM] | apparent Kd [3] [nM] | apparent Kd [4] [nM]
25 | UGUGUCAUCGAGAAGGCCUCAACAUGAGGAUCACCCAUGUUGUAAUAUGGGAGGAUAUCGAUGAUACAGCUACGUUUCGUAGCU |  |  | 19.2 | 5.78
26 | GACAUACAUGAGGAUCACCCAUGUUCAGAAGGACAAGGAUAUGUGUGGAAACCAUACUAUACAGAAGGUGUCUGUC |  |  | 37.6 | 19.9
27 | AGUGUGUGGCAGGAUAUGCGAUUUGUCGGUGUAGCAGAAGGGUCUACAUGAGGAUCACCCAUGUGUGCGGUUGA | 438 | 446 |  | 
28 | UGCUACCUAGGAUAUACAUGAGGAUCACCCAUGUGAUUCGGUGGCGCGAUCCUUGAAAGUAGAAGGAGGAGCAA | 38.4 | 27.4 |  | 
29 | GUAGCUAUCGGAGGAUAUUCAUACCGGAAACGGACAUGAGGAUCACCCAUGUGGCGAAAGCCUUGGGAGAAGGCUGAUAGCUAC |  |  | 257 | 7.37
30 | UAUAUAUAGGCAGGAUAUACAUGAAUAUAUAUAAUAUAGUAUGAUGUAACAUGAGGAUCACCCAUGUAGAAGGGCCAAUAUAUA | 36.2 | 83.9 |  | 
31 | UUGAUUAUACAAGGAUAUCAAUUGUAUACAAGUCUUACAUGAGGAUCACCCAUGUUAAAUUUUUUUGAGAAGGUGUGUUUUCAG |  |  | 32.2 | 29.5
32 | CUGCUCGUAGAGAAGGCGUGGGCACAUGAGGAUCACCCAUGUCGCAGUACGAGGAUAUUUGCCGGCCCGCCCAAAAUGGCGCGA |  |  | 220 | 96.2
33 | CCUAAGGAGACAGGAUAUAGUGUGGUGGCCGGGCUCCCACGGCGAGCGGCACUAGAAGGGUCACUACAUGAGGAUCACCCAUGU |  |  | 30.3 | 15.6
34 | UUUUAGUCAGGAUAUCGUUAAUUUAAUUGUUUGUAUUAGUUCGAGAAGGGACAUGAGGAUCACCCAUGUACUUU | 23.7 | 24.5 |  | 
35 | AUCGUAACUUCGUGUCCACAUGAGGAUCACCCAUGUGCUACAAGAAGGGCCCGGGUCGGGUUAGGGCAGGAUAUUGUGUGCACA | 9.15 | 19.1 |  | 
36 | GUCUUUUUACAGAAGGUGUUUAACAUGAGGAUCACCCAUGUAUAUAUGGUUAAAUUUGAUAAUAACAAGGAUAUGUACUAAUCA |  |  | 53.4 | 46.4
37 | UGCGGUAGAGGAUAUACGUAGAAGUAGAUUCAUGUAAAACUACAUGAGGAUCACCCAUGUAGAAGGCUAUCGCU | 22.9 | 230 |  | 
38 | UGGUACAUGGGAGGAUAUGGGACAUGAGGAUCACCCAUGUGAAAAUUAAAUAUGCCGAGAGGCAACUAGAAGGCCCAUGUACCU |  |  | 29.9 | 14.9
39 | AGAAAUUAGUGAGGAUAUGCAUAAAUUGUAGCUGCAGAAGGCACGGACCACAAGACAUGAGGAUCACCCAUGUGGUAUUUAGAU | 29.9 | 34.9 |  | 
40 | CGAUAUAUGAAGGGCUAAUGCCCACAUGAGGAUCACCCAUGUAGAAGGCGAUCCGCAACGCGGAUCGAGGAUAUAUAGUAUACA | 9.02 | 9.66 |  | 
41 | CCCAGAGAUGAGAAGGGACACGGGUGCUUUCUGACAUGAGGAUCACCCAUGUCAGGAUAUCAGCAUGGCGUCGGGAUGCCCGAC | 7.24 | 5.8 |  | 
42 | GGGCUCAUCGAGAAGGCCUCAACAUGAGGAUCACCCAUGUUGUAAUAUGGGAGGAUAUCGAUGAUACAGCUACGUUUCGUACCC |  |  | 18 | 6.25
43 | CCCACGAAAGUCGAACGAUGUAGCAGAAGGACAUGAGGAUCACCCAUGUCAGCUGUAACAGCCAUGUAGGAUAUGCUACAUCCC | 5.24 | 6.88 |  | 
44 | CCGCCAUAAGUCAGGAUAUUCUUUAAGUUGUUGGAGAAGAAGGGACAUGAGGAUCACCCAUGUAAUAGGCCUCA | 842 | 598 |  | 
45 | AUAUAUAUUAGAGGAUAUGUGUUCAUGUUACAUGAGGAUCACCCAUGUUUAGGUUGAUUUAUCUUACAGAAGGCUAUACAAUCA | 71.5 | 76 |  | 
46 | UCAGUAGAGUCAGGAUAUACGUUAAAAUUUCCUCACAUGAGGAUCACCCAUGUAGAAGGGACUCUACUGUAAGUCGGAAACGAC | 35.2 | 686 |  | 
47 | GGAGCCGGCACCGAGGAUAUUCAUAUUAAAACAUGAGGAUCACCCAUGUAGAGCGAAAGCUCUUGGGAGAAGGCGGAUCGGCUCG |  |  | 730 | 46.5
48 | GACGUACAUGAGGAUCACCCAUGUACAGACGUACAAGGAUAUGUGUGGAAACCGUACUAUACAGAAGGUGUUUGUC |  |  | 15.7 | 15
